Converted amounts (≈) assume the structure as drawn.
Tests used:
Solubility in solvents = assay type: physicochemical
[1] = Pharmacokinetics in rhesus macaques; assay type: in vivo, Rhesus Macaques (Macaca mulatta)
Method in brief: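 Two rhesus macaques, fasted overnight with water allowed. Oral powder was mixed into a chocolate treat, with dose set by the amount eaten. After a 2-week washout, i.v. dosing used 5 mg/mL in 25% Cremophor EL/75% PBS. Ketamine 10 mg/kg i.m. for sampling. EDTA plasma taken pre-dose to 24 h, C18 SPE, then LC-ESI-MS (m/z 277; analogue internal standard; calibration 25 nM–2.5 µM). F = dose-normalised AUC po/iv.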

[2] = male, rhesus monkey, plasma, iv, 5 mg/kg
[3] = male, rhesus monkey, plasma, po, 50 mg/kg

With `Clc1ccccc1C(c1ccccc1)(c1ccccc1)n1cccn1` [TRAM-34, 1-[(2-chlorophenyl)-diphenylmethyl]-1H-pyrazole] as the compound, how does the solubility (Solubility in solvents; ethanol, organic solvent or mixture) read?
The solubility was 4000 µg/mL (≈ 11.6 mM).

What about the solubility in water (Solubility in solvents; water) of the same compound?
Its solubility in water is “practically insoluble in water”.

And the AUC(0-t) [1, 2]?
The AUC(0-t) was 3.64 µM·h.

And the Vd [1, 2]?
Its Vd is 11.1 L/kg.

And the clearance [1, 2]?
The clearance was 53.3 mL/min/kg.

And the bioavailability ([1]; male, rhesus monkey, plasma, oral, 50 mg/kg)?
Its bioavailability is 0.3%.

What about the AUC(0-t) [1, 3] of the same compound?
The AUC(0-t) was 0.103 µM·h.

What about the Cmax [1, 3] of the same compound?
The Cmax was 22.5 nM.

What about the Tmax [1, 3] of the same compound?
Its Tmax is 2 h.

And the Vd ([1]; oral powder without enteric coating, 50 mg/kg, Rhesus Macaques)?
The Vd was 6.5 L/kg.
